From ChEMBL document CHEMBL4138193, “Novel indole and triazole based hybrid molecules exhibit potent anti-adipogenic and antidyslipidemic activity by activating Wnt3a/β-catenin pathway” (Eur J Med Chem, 2018)
The source made the active and inactive calls. The rule behind the calls is not given here.

Columns and labels:
Syrian golden hamster [1] = experiment: Induction of reverse cholestrol transport in high fat diet-induced dyslipidemia Syrian Golden hamster model assessed as increase in ABCA1 mRNA expression in eWAT at 100 mg/kg, po administered for 1 week by qRT-PCR analysis; format: functional, organism-based; settings: Mesocricetus auratus
3T3-L1 [2] = experiment: Induction of Wnt5b mRNA expression in mouse 3T3L1 cells at 20 uM by qRT-PCR analysis; format: functional, cell-based
Procedure, shortened: (§1)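 3T3-L1 cells induced with MDI differentiation medium with or without 20 µM. RNA isolated with TRIzol and 500 ng reverse-transcribed to cDNA for real-time PCR. n=3 with triplicates, mean ± SD; one-way ANOVA with Bonferroni post-test.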

Syrian golden hamster [3] = experiment: Induction of reverse cholestrol transport in high fat diet-induced dyslipidemia Syrian Golden hamster model assessed as decrease in CETP mRNA expression in liver at 100 mg/kg, po administered for 1 week by qRT-PCR analysis; format: functional, organism-based; settings: Mesocricetus auratus
Mus musculus [4] = species on record: Mus musculus; experiment: Activation of Wnt3a/beta-catenin in mouse 3T3L1 cells assessed as down-regulation of FAS expression at 20 uM after 2 to 6 days in presence of FH353 by Western blot analysis; format: cell-based
3T3-L1 [5] = experiment: Induction of Wnt5a mRNA expression in mouse 3T3L1 cells at 20 uM by qRT-PCR analysis; format: functional, cell-based; procedure, shortened: as §1
Syrian golden hamster [6] = experiment: Induction of reverse cholestrol transport in high fat diet-induced dyslipidemia Syrian Golden hamster model assessed as increase in HNF1alpha mRNA expression in liver at 100 mg/kg, po administered for 1 week by qRT-PCR analysis; format: functional, organism-based; settings: Mesocricetus auratus
Syrian golden hamster [7] = experiment: Induction of reverse cholestrol transport in high fat diet-induced dyslipidemia Syrian Golden hamster model assessed as reduction in eWAT to body weight ratio at 100 mg/kg, po administered for 1 week; format: functional, organism-based; settings: Mesocricetus auratus
Procedure, shortened: (§2)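 Male Syrian Golden hamsters on 45% kCal HFD, dosed 100 mg/kg p.o. in 0.5% NaCMC for one week, 4 per group. Food intake and body weight recorded daily. At the end, animals were saline-perfused and liver and eWAT were excised and weighed. Paraffin sections stained with H&E and imaged at 20x.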

3T3-L1 [8] = experiment: Cytotoxicity against mouse 3T3L1 cells at 1 to 1000 uM after 24 hrs by MTT assay; format: cell-based; settings: 3t3-l1, 24 h
Procedure, shortened: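 3T3-L1 cells seeded at 1×10^4 per well and grown 24 hr, then exposed to 1–1000 µM for 24 hr. Medium was replaced with MTT medium ([…]) for 3 hr and the formazan dissolved in DMSO. Absorbance read at 570 nm; three independent experiments, mean ± SD.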

Mus musculus [9] = species on record: Mus musculus; experiment: Activation of Wnt3a/beta-catenin in differentiated mouse 3T3L1 cells assessed as upregulation of phosphorylated beta-catenin expression at 20 uM after 16 to 24 hrs in presence of beta-catenin/TCF complex inhibitor FH353 by Western blot analysis
Procedure, shortened: (§3)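 Confluent 3T3-L1 cells given differentiation media (IBMX/insulin/dexamethasone) with 20 µM compound, with or without the β-catenin/TCF inhibitor FH353 (10 µM). Proteins isolated at 16 and 24 h and Western blotted after SDS-PAGE and nitrocellulose transfer. Blocking in 5% milk/TBS-T, primary antibody overnight at 4 °C, chemiluminescent detection, β-actin control, three independent experiments.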

Mus musculus [10] = species on record: Mus musculus; experiment: Activation of Wnt3a/beta-catenin in mouse 3T3L1 cells assessed as down-regulation of CDK6 expression at 20 uM after 16 to 24 hrs by Western blot analysis; format: cell-based
Procedure, shortened: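 3T3-L1 cells given MDI differentiation media (0.5 mM IBMX, 5 µg/ml insulin, 250 nM dexamethasone) with or without 20 µM compound. Proteins isolated at 16 and 24 h and probed by Western blot for CDK2, CDK4, CDK6, cyclin D1 and D3. Densitometry normalized to actin, n=3, mean ± SD, Student t test.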

Mus musculus [11] = species on record: Mus musculus; experiment: Activation of Wnt3a/beta-catenin in differentiated mouse 3T3L1 cells assessed as down-regulation of FAS protein expression at 20 uM after 16 to 24 hrs by Western blot analysis
Procedure, shortened: (§4)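 3T3-L1 preadipocytes grown to confluence in high-glucose DMEM/10% FBS, then given differentiation media (0.5 mM IBMX, 5 µg/ml insulin, 250 nM dexamethasone) with or without 20 µM compound. Protein isolated at set time points, lysed with protease/phosphatase inhibitors, BCA-quantified, resolved by 8–12% SDS-PAGE, immunoblotted with ECL detection. β-actin loading control, densitometry normalized to actin, n=3.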

Mus musculus [12] = species on record: Mus musculus; experiment: Activation of Wnt3a/beta-catenin in differentiated mouse 3T3L1 cells assessed as down-regulation of PPARgamma protein expression at 20 uM after 16 to 24 hrs by Western blot analysis; procedure, shortened: as §4
Mus musculus [13] = species on record: Mus musculus; experiment: Activation of Wnt3a/beta-catenin in differentiated mouse 3T3L1 cells assessed as upregulation of phosphorylated beta-catenin expression at 20 uM after 16 to 24 hrs by Western blot analysis; procedure, shortened: as §4
3T3-L1 [14] = experiment: Anti-adipogenic activity in mouse 3T3L1 pre-adipocytes in differentiation media assessed as reduction in lipid accumulation at 20 uM after 20 mins in presence of beta-catenin/TCF complex inhibitor FH353 by Oil Red O staining based microscopic method; format: functional, cell-based
Procedure, shortened: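 3T3-L1 adipocytes given 20 µM compound with or without 10 µM FH353 in differentiation media, then Oil red O stained. Imaged at 20x and 40x, representative of three independent experiments.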

Syrian golden hamster [15] = experiment: Induction of reverse cholestrol transport in high fat diet-induced dyslipidemia Syrian Golden hamster model assessed as increase in PPARalpha mRNA expression in liver at 100 mg/kg, po administered for 1 week by qRT-PCR analysis; format: functional, organism-based; settings: Mesocricetus auratus
Mus musculus [16] = species on record: Mus musculus; experiment: Activation of Wnt3a/beta-catenin in differentiated mouse 3T3L1 cells assessed as down-regulation of PPARgamma mRNA expression at 20 uM by qRT-PCR analysis
Procedure, shortened: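 3T3-L1 cells differentiated with IBMX/dexamethasone/insulin media with or without 20 µM compound over the differentiation period. RNA extracted with TRIZOL, 500 ng reverse-transcribed to cDNA, then quantitative real-time PCR. Three independent experiments run in triplicate, mean ± SD, one-way ANOVA with Bonferroni posttest.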

3T3-L1 [17] = experiment: Anti-adipogenic activity in mouse 3T3L1 cells assessed as reduction in lipid accumulation at 20 uM measured up to 7 days by Oil Red O staining based leica microscopy; format: functional, cell-based
Procedure, shortened: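 3T3-L1 or C3H10T1/2 cells given 20 µM compound in differentiation media for varied time periods, then stained with Oil red O. Imaged by microscopy at 10x, representative of three independent experiments.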

Mus musculus [18] = species on record: Mus musculus; experiment: Activation of Wnt3a/beta-catenin in mouse 3T3L1 cells assessed as down-regulation of CDK2 expression at 20 uM after 16 to 24 hrs in presence of FH353 by Western blot analysis; format: cell-based; procedure, shortened: as §3
Syrian golden hamster [19] = experiment: Induction of reverse cholestrol transport in high fat diet-induced dyslipidemia Syrian Golden hamster model assessed as reduction in liver weight at 100 mg/kg, po administered for 1 week; format: functional, organism-based; settings: Mesocricetus auratus; procedure, shortened: as §2

In the case of Cc1ccc(S(=O)(=O)N(Cc2cn(Cc3cccc(F)c3F)nn2)Cc2cn(S(=O)(=O)c3ccc(C)cc3)c3ccccc23)cc1, the Activity (Syrian golden hamster [1]) is reported as “Active”, the Activity (3T3-L1 [2]) is reported as “inactive” and the Activity (Syrian golden hamster [3]) is reported as “Active”. The Activity (Mus musculus [4]) was “inactive”, the Activity (3T3-L1 [5]) was “inactive” and the Activity (Syrian golden hamster [6]) was “Active”. The Activity (Syrian golden hamster [7]) was “Active”, the Activity (3T3-L1 [8]) was “Non-Toxic” and the Activity (Mus musculus [9]) was “inactive”. For the same compound, the Activity (Mus musculus [10]) was “Active”, the Activity (Mus musculus [11]) was “Active” and the Activity (Mus musculus [12]) was “Active”. The Activity (Mus musculus [13]) was “Active”, the Activity (3T3-L1 [14]) was “inactive” and the Activity (Syrian golden hamster [15]) was “Active”. For the same compound, the Activity (Mus musculus [16]) was “Active”, the Activity (3T3-L1 [17]) was “Active” and the Activity (Mus musculus [18]) was “inactive”. The Activity (Syrian golden hamster [19]) was “Active”.
